We go through 3 compounds from ChEMBL document CHEMBL4808210, “Mapping Chromone-3-Phenylcarboxamide Pharmacophore: Quid Est Veritas?” (J Med Chem, 2021).

Structures are written as SMILES. Where only a bound is given, the exact number is not on record here.

As a reminder, the IC50 is the concentration that inhibits the measured activity by half. As usually defined, the inhibition is the share of the control response that was lost under treatment.

Data set [1] has as its target T1, Amine oxidase [flavin-containing] B (Homo sapiens, UniProt P27338).
T1 sequence (P27338 whole entry): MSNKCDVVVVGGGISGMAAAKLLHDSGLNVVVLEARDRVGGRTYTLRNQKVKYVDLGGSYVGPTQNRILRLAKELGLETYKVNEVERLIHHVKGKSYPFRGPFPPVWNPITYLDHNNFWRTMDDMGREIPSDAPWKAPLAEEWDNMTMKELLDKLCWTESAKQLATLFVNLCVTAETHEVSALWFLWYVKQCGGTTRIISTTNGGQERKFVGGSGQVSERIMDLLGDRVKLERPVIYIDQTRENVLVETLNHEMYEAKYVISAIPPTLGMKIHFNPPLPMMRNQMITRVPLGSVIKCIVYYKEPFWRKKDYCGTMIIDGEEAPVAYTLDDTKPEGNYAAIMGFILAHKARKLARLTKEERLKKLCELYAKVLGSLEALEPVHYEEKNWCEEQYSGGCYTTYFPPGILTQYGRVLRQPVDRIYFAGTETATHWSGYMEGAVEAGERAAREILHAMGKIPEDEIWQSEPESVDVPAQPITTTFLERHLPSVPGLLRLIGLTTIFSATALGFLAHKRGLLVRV
Put plainly: Inhibition of recombinant human MAO-B expressed in baculovirus infected BTI-TN- 5B1-4 insect cells using kynuramine as substrate preincubated for 10 mins in presence of substrate followed by enzyme addition and measured every minute for 30 mins by spectrophotometry analysis. It counts as cell-based.

The target of another data set is T2, MAO-A (Homo sapiens, UniProt P21397).
T2 sequence (P21397 whole entry): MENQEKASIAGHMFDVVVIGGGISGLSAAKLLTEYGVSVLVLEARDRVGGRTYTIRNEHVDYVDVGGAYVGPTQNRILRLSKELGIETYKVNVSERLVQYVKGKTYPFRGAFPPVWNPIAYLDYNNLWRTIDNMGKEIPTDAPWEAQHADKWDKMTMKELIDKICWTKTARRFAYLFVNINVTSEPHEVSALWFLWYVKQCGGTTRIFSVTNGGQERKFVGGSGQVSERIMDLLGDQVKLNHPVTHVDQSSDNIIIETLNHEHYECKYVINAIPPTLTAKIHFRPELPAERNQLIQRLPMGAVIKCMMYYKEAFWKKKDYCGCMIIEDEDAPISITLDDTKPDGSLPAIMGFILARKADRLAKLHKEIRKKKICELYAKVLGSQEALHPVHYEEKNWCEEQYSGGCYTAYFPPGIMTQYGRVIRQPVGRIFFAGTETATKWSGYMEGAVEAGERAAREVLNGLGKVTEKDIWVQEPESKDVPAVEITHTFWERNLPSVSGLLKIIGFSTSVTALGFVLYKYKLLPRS
Kind of data set: Inhibition of recombinant human MAO-A expressed in baculovirus infected BTI-TN- 5B1-4 insect cells at 10 uM using kynuramine as substrate preincubated for 10 mins in presence of substrate followed by enzyme addition and measured every minute for 30 mins by spectrophotometry analysis relative to control. The note with it: probe kynuramine, time 40 min. The essentials: (§1)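 Recombinant hMAO-A and hMAO-B were assayed with kynuramine as substrate. Percent inhibition was taken at 10 μM, the highest concentration tested. Where the hMAO-A IC₅₀ was not reached, it was taken as 10 μM.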

The species named for another data set is Homo sapiens. Kind of data set: Selectivity index, ratio of IC50 for recombinant human MAO-A expressed in baculovirus infected BTI-TN- 5B1-4 insect cells to IC50 for recombinant human MAO-B expressed in baculovirus infected BTI-TN- 5B1-4 insect cells using kynuramine as substrate preincubated for 10 mins in presence of substrate followed by enzyme addition and measured every minute for 30 mins by spectrophotometry analysis. The essentials: as §1

For data set [2], the system named is SH-SY5Y. Kind of data set: Cytotoxicity against human SH-SY5Y cells assessed as reduction in cell viability at 10 uM measured after 24 hrs by MTT assay relative to control. Type of data set: cell-based. The essentials: (§2)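 Caco-2 cells, and SH-SY5Y cells first differentiated toward a dopaminergic-like phenotype, were treated for 24 h with compounds at 1 and 10 μM. Metabolic activity was read as MTT reduction to formazan, relative to untreated cells. Mean ± SEM of at least three independent experiments, each in triplicate.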

The subject of data set [3] is SH-SY5Y. Put plainly: Cytotoxicity against human SH-SY5Y cells assessed as reduction in cell viability at 1 uM measured after 24 hrs by MTT assay relative to control. It counts as cell-based. The method in brief:
as §2
In general terms: Tetrazolium assays rely on reduction of a dye to a coloured formazan, in cell work by metabolically active cells.

Data set [4] has as its system SH-SY5Y. Put plainly: Cytotoxicity against human SH-SY5Y cells assessed as effect on NR uptake at 1 to 10 uM measured after 24 hrs by neutral red uptake assay. It counts as cell-based. Conditions: dose 1-10 µM; call rule not given here. The method in brief:
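Differentiated SH-SY5Y cells were exposed to compounds at 1 and 10 μM for 24 h. Lysosomal activity was read as neutral red dye uptake and compared with untreated cells. Mean ± SEM of at least three independent experiments run in triplicate.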

In data set [5] the test system is Caco-2. Kind of data set: Cytotoxicity against human Caco-2 cells assessed as reduction in cell viability at 10 uM measured after 24 hrs by MTT assay relative to control. Conditions: caco-2, 24 h. Type of data set: cell-based. The essentials: as §2
The target in data set [6] is T3, Amine oxidase [flavin-containing] A (Homo sapiens, UniProt P21397).
T3 sequence (P21397 whole entry): T2 sequence (P21397 whole entry)
Kind of data set: Inhibition of recombinant human MAO-A expressed in baculovirus infected BTI-TN- 5B1-4 insect cells using kynuramine as substrate preincubated for 10 mins in presence of substrate followed by enzyme addition and measured every minute for 30 mins by spectrophotometry analysis. The method in brief:
as §1

For data set [7], the target named is T1, Amine oxidase [flavin-containing] B. Kind of data set: Time dependent inhibition of recombinant human MAO-B expressed in baculovirus infected BTI-TN- 5B1-4 insect cells assessed as increase in enzyme activity at IC80 measured after 120 mins. Conditions: bti-tn-5b1-4, 2 h.
Data set [8] shares this target. Put plainly: Mixed-type inhibition of recombinant human MAO-B expressed in baculovirus infected BTI-TN- 5B1-4 insect cells at 1 to 5 nM using varying levels of kynuramine as substrate by Lineweaver-Burk plot analysis. The note with it: dose 1-5 nM. The essentials: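 Initial rates of hMAO-B activity were measured at six kynuramine concentrations (10−100 μM), without inhibitor and at three inhibitor concentrations. Kinetic parameters were read from a double-reciprocal Lineweaver−Burk plot. An Ackermann−Potter plot of total enzyme concentration was also constructed.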

In data set [9] the test system is Caco-2. Kind of data set: Cytotoxicity against human Caco-2 cells assessed as effect on cell viability at 1 to 10 uM measured after 24 hrs by MTT assay. It counts as cell-based. Conditions: caco-2, 24 h, dose 1-10 µM. The essentials: as §2
Data set [10] concerns HUVEC. Put plainly: Cytotoxicity against HUVEC cells at 10 uM incubated for 24 to 48 hrs by Celltiter-Glo assay relative to control. Type of data set: cell-based. The note with it: human, time 24-48 hrs. The method in brief: (§3)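 Cells (HEK-293, HUVEC, MCF-7) exposed to test compounds at 10 μM for 24 h; cytotoxicity read in triplicate with a luminescence kit measuring intracellular ATP levels.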

Data set [11] deals with HEK293. Kind of data set: Cytotoxicity against HEK293 cells at 10 uM incubated for 24 to 48 hrs by Celltiter-Glo assay relative to control. Type of data set: cell-based. Conditions: human, hek293, 10 µM, time 24-48 hrs. The method in brief: as §3
The subject of data set [12] is MCF7. Kind of data set: Cytotoxicity against human MCF7 cells at 10 uM incubated for 24 to 48 hrs by Celltiter-Glo assay relative to control. Type of data set: cell-based. The note with it: mcf7, 10 µM, time 24-48 hrs. The essentials: as §3
On the technique in general: Cellular ATP, detected with luciferase, serves as a proxy for viable cell number.

Data set [13] relates to HUVEC. Kind of data set: Cytotoxicity against HUVEC cells incubated for 24 to 48 hrs by Celltiter-Glo assay. It counts as cell-based, Homo sapiens. Conditions: huvec.
The test system of data set [14] is HEK293. Kind of data set: Cytotoxicity against HEK293 cells incubated for 24 to 48 hrs by Celltiter-Glo assay. Type of data set: cell-based, Homo sapiens.
Data set [15] deals with MCF7. Kind of data set: Cytotoxicity against human MCF7 cells incubated for 24 to 48 hrs by Celltiter-Glo assay. It counts as cell-based.
For a further data set, the target named is hERG (Homo sapiens, UniProt Q12809). Kind of data set: Inhibition of human ERG at 10 uM incubated for 2 hrs by fluorescence polarization assay relative to control. The method in brief:
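hERG binding was measured by fluorescence polarization, using a homogenized membrane preparation containing hERG plus a fluorescent tracer. A drop in FP signal from tracer displacement was read as inhibition. Compounds were tested at 10 μM.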
(In general: Polarisation of emitted light reports the rotation of a fluorescent probe.)

Data set [16] has as its target ATP-dependent translocase ABCB1 (Homo sapiens, UniProt P08183). Kind of data set: Modulation of P-gp-mediated Rhodamine-123 efflux in human Caco-2 cells assessed as Rhodamine-123 accumulation at 10 uM pretreated for 30 mins in presence or absence of Zos followed by Rho-123 addition and measured after 90 mins by fluorescence spectroscopy. The note with it: caco-2, 2 h, time 120 min. It counts as cell-based. The essentials: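 Caco-2 cells were exposed to compounds at 10 μM during incubation with the P-gp substrate rhodamine 123 (5 μM). Zosuquidar served as the specific P-gp inhibitor. Cellular rhodamine 123 was read by fluorescence spectroscopy. Mean ± SEM of at least three independent experiments in triplicate.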

Data set [17] has as its system SH-SY5Y. Put plainly: Protection against iron(III)-induced damage in human SH-SY5Y cells assessed as increase in lysosomal activity at 10 uM pretreated for 30 mins followed by iron(III) treatment after 24 hrs by NR uptake assay relative to control. It counts as functional. The note with it: time 24.5 hrs. The essentials:
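Differentiated SH-SY5Y cells were pretreated with compounds at 1 or 10 μM for 30 min, then exposed to iron(III) at 1000 or 1500 μM for 24 h. Viability was read by neutral red uptake. Mean ± SD of three independent experiments, two-way ANOVA.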

ATP-dependent translocase ABCB1, sequence (P08183 whole entry): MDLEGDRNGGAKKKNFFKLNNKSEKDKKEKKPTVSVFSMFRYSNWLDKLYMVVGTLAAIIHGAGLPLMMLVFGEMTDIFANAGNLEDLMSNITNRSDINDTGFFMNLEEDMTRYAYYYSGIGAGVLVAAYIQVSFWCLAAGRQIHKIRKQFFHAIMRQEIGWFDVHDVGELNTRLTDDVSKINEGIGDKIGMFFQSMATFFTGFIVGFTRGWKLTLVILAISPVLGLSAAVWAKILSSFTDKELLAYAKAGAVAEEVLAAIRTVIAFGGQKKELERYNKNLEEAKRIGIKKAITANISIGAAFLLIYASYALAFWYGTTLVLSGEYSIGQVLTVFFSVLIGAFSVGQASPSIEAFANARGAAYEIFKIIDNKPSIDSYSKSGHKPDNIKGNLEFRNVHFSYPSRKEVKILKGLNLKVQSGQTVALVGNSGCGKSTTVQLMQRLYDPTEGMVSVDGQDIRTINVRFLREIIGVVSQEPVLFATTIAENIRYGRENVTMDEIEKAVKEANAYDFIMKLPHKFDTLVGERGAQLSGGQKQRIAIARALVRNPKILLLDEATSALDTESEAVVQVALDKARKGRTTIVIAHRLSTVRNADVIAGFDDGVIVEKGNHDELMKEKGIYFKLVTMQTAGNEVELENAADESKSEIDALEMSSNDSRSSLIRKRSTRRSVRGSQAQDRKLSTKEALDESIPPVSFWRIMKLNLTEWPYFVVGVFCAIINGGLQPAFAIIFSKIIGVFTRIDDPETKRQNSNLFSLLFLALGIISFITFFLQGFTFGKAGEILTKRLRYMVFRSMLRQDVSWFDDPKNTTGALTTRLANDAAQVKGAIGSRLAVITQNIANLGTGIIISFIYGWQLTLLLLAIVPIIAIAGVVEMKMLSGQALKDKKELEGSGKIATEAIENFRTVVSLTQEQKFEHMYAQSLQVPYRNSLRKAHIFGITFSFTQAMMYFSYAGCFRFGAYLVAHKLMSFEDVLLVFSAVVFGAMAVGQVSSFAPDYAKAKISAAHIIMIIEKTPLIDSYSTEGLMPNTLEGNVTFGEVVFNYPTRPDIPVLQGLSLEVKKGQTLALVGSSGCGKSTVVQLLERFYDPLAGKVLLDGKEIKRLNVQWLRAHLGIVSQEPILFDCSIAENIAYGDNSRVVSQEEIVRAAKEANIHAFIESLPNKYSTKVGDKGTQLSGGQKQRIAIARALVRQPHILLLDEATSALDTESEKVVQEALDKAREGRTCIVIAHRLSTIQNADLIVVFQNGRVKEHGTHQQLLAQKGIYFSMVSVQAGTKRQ
hERG, sequence (Q12809 whole entry): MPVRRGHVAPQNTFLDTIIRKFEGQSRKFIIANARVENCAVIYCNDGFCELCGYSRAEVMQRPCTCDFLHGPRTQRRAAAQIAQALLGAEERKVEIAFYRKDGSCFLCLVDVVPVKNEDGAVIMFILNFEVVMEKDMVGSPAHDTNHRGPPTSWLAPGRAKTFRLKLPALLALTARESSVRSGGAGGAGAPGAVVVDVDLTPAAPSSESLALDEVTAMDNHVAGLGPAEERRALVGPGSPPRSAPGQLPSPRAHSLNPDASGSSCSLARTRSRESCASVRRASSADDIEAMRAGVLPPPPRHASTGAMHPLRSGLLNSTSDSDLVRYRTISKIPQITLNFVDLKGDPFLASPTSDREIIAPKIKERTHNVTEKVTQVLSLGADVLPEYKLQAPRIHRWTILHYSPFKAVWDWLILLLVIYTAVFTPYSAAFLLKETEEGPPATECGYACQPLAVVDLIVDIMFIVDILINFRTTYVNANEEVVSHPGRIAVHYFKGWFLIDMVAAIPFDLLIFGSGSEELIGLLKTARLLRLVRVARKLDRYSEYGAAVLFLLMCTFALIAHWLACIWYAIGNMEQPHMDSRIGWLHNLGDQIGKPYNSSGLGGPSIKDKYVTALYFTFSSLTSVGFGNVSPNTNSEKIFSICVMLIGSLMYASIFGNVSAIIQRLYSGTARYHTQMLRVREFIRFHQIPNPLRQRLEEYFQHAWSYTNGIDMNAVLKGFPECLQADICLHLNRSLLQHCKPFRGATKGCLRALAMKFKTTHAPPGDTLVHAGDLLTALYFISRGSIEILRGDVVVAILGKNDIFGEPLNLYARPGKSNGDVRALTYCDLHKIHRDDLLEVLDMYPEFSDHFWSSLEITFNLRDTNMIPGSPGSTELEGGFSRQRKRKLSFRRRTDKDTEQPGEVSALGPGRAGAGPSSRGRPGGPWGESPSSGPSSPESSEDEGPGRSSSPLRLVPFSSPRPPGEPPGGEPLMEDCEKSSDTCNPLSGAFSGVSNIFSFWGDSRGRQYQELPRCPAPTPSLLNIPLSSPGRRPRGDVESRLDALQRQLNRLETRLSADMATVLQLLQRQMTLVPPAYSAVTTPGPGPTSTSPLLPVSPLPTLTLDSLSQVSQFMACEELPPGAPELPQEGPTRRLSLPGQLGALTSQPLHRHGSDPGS

`O=C(Nc1cccc(Cl)c1)c1cc2ccccc2oc1=O`: the IC50 in data set [1] came to 10.2 nM. The inhibition at 0.5 h, 10 µM at MAO-A turned out to be 13.5%. In the data set filed under Homo sapiens, the Ratio IC50 was greater than 985. In addition, the Activity is given as 71.8% in the data set with SH-SY5Y [2], 79.5% in the data set with SH-SY5Y [3], “Non-Toxic” in the data set on SH-SY5Y [4] and 93.5% in the data set with Caco-2 [5].

In the case of `O=C(Nc1cccc(Cl)c1)C1=Cc2ccccc2OC1`, the concentration for half-maximal inhibition (IC50) in data set [6] worked out at 11700 nM; in [1], 26.4 nM. Moreover, in the data set listed under Homo sapiens, the Ratio IC50 worked out at 444. Further, the Activity entry in the data set on SH-SY5Y [4] is given as “Non-Toxic”; in the data set with Caco-2 [5], 88.3%.

For the compound `O=C(Nc1cccc(Cl)c1)c1csc2ccccc2c1=O`, the IC50 was 1.52 nM in data set [1], “Not Active” in the data set on HUVEC [13], “Not Active” in the data set on HEK293 [14] and “Not Active” in the data set on MCF7 [15]. Also, the inhibition at 0.5 h, 10 µM at MAO-A came to 0.7%. Further, the Ratio IC50 in the data set filed under Homo sapiens is greater than 6570. In addition, the TDI entry in data set [7] is given as “Active”. For the same compound, the “inhibition (INH)” value in [8] is “Active”. The Activity entry is reported as “Non-Toxic” in the data set with SH-SY5Y [4]; “Non-Toxic” in the data set on Caco-2 [9]; less than 10% in the data set with HUVEC [10]; less than 10% in the data set with HEK293 [11]; less than 10% with MCF7 [12]; “Not Active” in data set [16]. In addition, the Activity with SH-SY5Y [17] was found to be 63%. For the same compound, the inhibition at 2 h, 10 µM against hERG is less than 10%.
